Results: PubChem BioAssay
Inconclusive results are not listed. The source made the active and inactive calls.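 Rule for the calls, unless noted: active = viability increase at or above a cutoff of the median across tested compounds plus 3 SD (cut at about 8.5% in these data, passing the limit was not always enough); inconclusive = some gains above the cutoff, reason not given; inactive = the rest.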

Experiments:
[1] = OD615 S. cerevisiae growth inhibition, permissive medium, pilot counter-assay, permissive growth control for S. cerevisiae lifespan shortening project (AID 705;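 active = growth inhibition above 25% in both replicates, a cutoff set 3 SD above the mean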); conditions: OD615, 24 h, at 10 µM, active compounds read high
Outline: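 System: Engineered DeaD yeast | Buffer or medium: SC raffinose/galactose permissive medium | Doses: 10 µM single dose, 0.25% DMSO | Times: 24 h exposure, 30 °C | Measured by: OD615 turbidity read | Read-out: Yeast growth inhibition indicated by reduced 24 h OD615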

[2] = Restrictive medium S. cerevisiae growth inhibition, OD615, pilot screen of yeast lifespan reduction project, restrictive growth control (AID 706;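 active = growth inhibition above a set limit, 3 SD over mean compound inhibition, in both replicates, cut at about 43% in these data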;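 note: modified DeaD lifespan yeast strain shifted to restrictive glucose medium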); conditions: OD615, 48 h, at 10 µM, active compounds read high
Outline: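 Assay system: engineered S. cerevisiae DeaD strain; Buffer or medium: CSMM-D glucose medium; Dosing: 10 µM compound, 0.25% DMSO; Times: cell pre-growth 4 h, compound exposure 48 h, 30 °C; Detection: absorbance (optical density) measured at 615 nm.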

[3] = viability gain of MRP-1-high H69AR cells under doxorubicin, pilot screen, MRP-1 activator project, CellTiter-Glo, duplicate (AID 807); conditions: H69AR viability with doxorubicin, CellTiter-Glo luminescence; at 10 µM; active compounds read high;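 note: compound pretreatment 18-22 h then 72 h combined with doxorubicin; 0% = doxorubicin alone and 100% = vehicle without doxorubicin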
[4] = growth suppression of beta-catenin knockout HCT116, pilot screen, human colon tumor cells (AID 823;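 active = cell viability at or below a set limit in both duplicate runs, the limit being the all-compound median minus 4 SD, cut at about 23% in these data, passing the limit was not always enough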;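 note: 0% = wells killed by 20 µM Hyamine and 100% = untreated DMSO cell wells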); conditions: CellTiter-Glo, 60 h, at 10 µM, active compounds read low
[5] = growth suppression of PTEN-deleted HCT116, pilot screen, cell-based, HCT116 clonal line, CellTiter-Glo (AID 824;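 active = viability at or below 27.92% in each of two runs, the all-compound median minus 4 SD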;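 note: 0% = 20 µM Hyamine control and 100% = vehicle cell control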); conditions: 60 h, at 10 µM, active compounds read low
[6] = inhibitors of the yeast RAM network, pilot screen, dse1pr::URA3 reporter, 5-FOA selection (AID 869;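 active = inhibition over a set limit, the all-compound mean plus 3 SD, in both replicate runs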;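 note: 0% = DMSO wells with no growth and 100% = 10 µM 1-NA-PP1 with full growth; RAM network block rescues cells from 5-FOA so hits raise OD615 growth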); conditions: S. cerevisiae dse1pr::URA3 5-FOA growth, OD615, 2 d; at 10 µM; active compounds read high; strain carries analog-sensitive mutant Cbk1 kinase
[7] = RAM signaling pathway blockade in yeast – S. cerevisiae, Pdr1DBD-CYC8 efflux-inhibited sensitized strain, primary screen (AID 1298;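 active = RAM network inhibition above 8.4% in each of two replicates, 3 SD over the compound average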;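 note: 0% = DMSO untreated cells without growth and 100% = 10 µM 1-NA-PP1 full growth; higher means more yeast growth rescued from 5-FOA killing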); conditions: S. cerevisiae cbk1-as DSE1-URA3 strain, 5-FOA growth OD615, 2 d; at 50 µM; active compounds read high

COc1ccc(-c2nnc(SCC(=O)N3CCN(c4ccccc4)CC3)o2)cc1OC
inactive: growth inhibition [1] -7.28% | growth inhibition [2] 7.65% | viability increase [3] -6.37% | viability [4] 73.7% | viability [5] 90% | inhibition [6] 1.64% | RAM network inhibition [7] 1.67%

O=C(c1ccc(S(=O)(=O)N2CCCC2)cc1)N1CCCc2ccccc21
inactive: growth inhibition [1] -17.6% | growth inhibition [2] -13.7% | viability increase [3] -4.87% | viability [4] 95.1% | viability [5] 92.4% | inhibition [6] 0.11% | RAM network inhibition [7] 1.2%

O=C(Cn1cnc2c(nnn2-c2ccccc2)c1=O)N1CCOCC1
inactive: growth inhibition [1] -5.42% | growth inhibition [2] -7.92% | viability increase [3] 0.78% | viability [4] 104% | viability [5] 104% | inhibition [6] -0.26% | RAM network inhibition [7] 0.26%

COc1ccc(C2C(C(=O)N3CCN(c4ccc(OC)cc4)CC3)c3ccccc3C(=O)N2C)cc1 (stereo not given)
inactive: growth inhibition [1] 1.52% | growth inhibition [2] -0.315% | viability increase [3] -0.98% | viability [4] 60.6% | viability [5] 61.9% | inhibition [6] 0.215% | RAM network inhibition [7] 0.86%

CCn1c(-c2ccc(N)cc2)nc2ccccc21
inactive: growth inhibition [1] -7.32% | growth inhibition [2] 7.48% | viability increase [3] -3.43% | viability [4] 103% | viability [5] 83.5% | inhibition [6] 1.18% | RAM network inhibition [7] 0.72%

CCOc1ccccc1N1C(=O)CC(N(O)c2ccccc2)C1=O (stereo not given)
inactive: growth inhibition [1] -13.4% | growth inhibition [2] -4.14% | viability increase [3] -5.35% | viability [4] 106% | viability [5] 96.3% | inhibition [6] 0.17% | RAM network inhibition [7] 12.8%

Cc1nn(CCCC(=O)N2CCc3ccccc3C2)c(=O)c2cc3sccc3n12
inactive: growth inhibition [1] -4.89% | growth inhibition [2] -14.2% | viability increase [3] -1.17% | viability [4] 97% | viability [5] 88.1% | inhibition [6] 1.39% | RAM network inhibition [7] 0.42%

CCOc1ccc(Nc2ncnc(N)n2)cc1
inactive: growth inhibition [1] -16% | growth inhibition [2] -1.21% | viability increase [3] 0.15% | viability [4] 97.4% | viability [5] 102% | inhibition [6] 0.055% | RAM network inhibition [7] 1.11%

Cc1cc(NCc2ccccc2)nc(-c2ccccc2O)n1
inactive: growth inhibition [1] -1.8% | growth inhibition [2] -4.48% | viability increase [3] -1.24% | viability [4] 69.5% | viability [5] 70% | inhibition [6] 0.345% | RAM network inhibition [7] 0.61%

O=C(Cn1c(=O)oc2cc(S(=O)(=O)N3CCCC3)ccc21)N1CCN(c2ccccn2)CC1
inactive: growth inhibition [1] 4.62% | growth inhibition [2] 6.56% | viability increase [3] 0.96% | viability [4] 90% | viability [5] 92.5% | inhibition [6] 2.1% | RAM network inhibition [7] 6.22%

CCCCc1ccc(Nc2ncnc3nc[nH]c23)cc1
inactive: growth inhibition [1] -6.71% | growth inhibition [2] 22.7% | viability increase [3] 2.8% | viability [4] 106% | viability [5] 94% | inhibition [6] -0.1% | RAM network inhibition [7] 1.66%

CC(C)c1nnc(NC(=O)CN2C(=O)c3ccccc3C2=O)s1
inactive: growth inhibition [1] -5.71% | growth inhibition [2] -6.92% | viability increase [3] -1.95% | viability [4] 96.3% | viability [5] 89.1% | inhibition [6] 1.61% | RAM network inhibition [7] 3.84%

O=C(Nc1nnc(-c2ccc(Cl)s2)o1)C1CCCCC1
inactive: growth inhibition [1] -14.7% | growth inhibition [2] -4.65% | viability increase [3] -4.45% | viability [4] 68.4% | viability [5] 63.2% | inhibition [6] 3.44% | RAM network inhibition [7] 3.62%

Cc1cc(-c2ccco2)n(CC(=O)NCc2ccco2)n1
inactive: growth inhibition [1] -3.72% | growth inhibition [2] -9.28% | viability increase [3] -2.82% | viability [4] 100% | viability [5] 100% | inhibition [6] 0.355% | RAM network inhibition [7] 2.47%

CC1CCCN(C(=O)C2CCN(S(=O)(=O)c3cccc4cccnc34)CC2)C1 (stereo not given)
inactive: growth inhibition [1] 1.07% | growth inhibition [2] 3.5% | viability increase [3] -3.54% | viability [4] 89.6% | viability [5] 85.6% | inhibition [6] 1.04% | RAM network inhibition [7] 5.46%
